Test results taken from ChEMBL document CHEMBL4706541, “Design and synthesis of 1H-indazole-3-carboxamide derivatives as potent and selective PAK1 inhibitors with anti-tumour migration and invasion activities” (Eur J Med Chem, 2020).

Tests used:
[1] = target: T1, Serine/threonine-protein kinase PAK 1 (Homo sapiens, UniProt Q13153); assay: Inhibition of full length recombinant human N-terminal GST/His6-tagged PAK1 expressed in sf9 insect cells using tetra LRRWSLG as substrate preincubated for 20 min followed by [gamma33P]ATP addition and measured after 120 mins by Hotspot assay
T1 sequence (Q13153 whole entry): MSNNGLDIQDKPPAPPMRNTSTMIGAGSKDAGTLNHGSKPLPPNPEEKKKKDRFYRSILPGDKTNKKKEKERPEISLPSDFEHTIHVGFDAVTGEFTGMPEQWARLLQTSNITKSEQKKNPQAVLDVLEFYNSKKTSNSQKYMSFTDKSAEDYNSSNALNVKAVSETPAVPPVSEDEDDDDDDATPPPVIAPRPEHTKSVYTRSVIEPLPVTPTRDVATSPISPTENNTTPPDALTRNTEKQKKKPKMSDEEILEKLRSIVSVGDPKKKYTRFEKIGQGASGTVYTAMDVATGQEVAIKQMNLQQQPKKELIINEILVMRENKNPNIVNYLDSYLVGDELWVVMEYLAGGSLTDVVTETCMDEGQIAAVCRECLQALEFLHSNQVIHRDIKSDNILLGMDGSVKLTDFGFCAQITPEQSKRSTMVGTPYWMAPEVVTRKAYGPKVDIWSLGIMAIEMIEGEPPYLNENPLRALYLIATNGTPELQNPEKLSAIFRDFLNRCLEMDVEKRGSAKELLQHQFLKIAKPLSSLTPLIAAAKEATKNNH

[2] = target: Serine/threonine-protein kinase PAK 4 (Homo sapiens, UniProt O96013); assay: Inhibition of full length recombinant human N-terminal GST/His6-tagged PAK4 expressed in baculovirus infected sf9 insect cells using tetra LRRWSLG as substrate preincubated for 20 min followed by [gamma33P]ATP addition and measured after 120 mins by Hotspot assay
Sequence of Serine/threonine-protein kinase PAK 4 (O96013 whole entry): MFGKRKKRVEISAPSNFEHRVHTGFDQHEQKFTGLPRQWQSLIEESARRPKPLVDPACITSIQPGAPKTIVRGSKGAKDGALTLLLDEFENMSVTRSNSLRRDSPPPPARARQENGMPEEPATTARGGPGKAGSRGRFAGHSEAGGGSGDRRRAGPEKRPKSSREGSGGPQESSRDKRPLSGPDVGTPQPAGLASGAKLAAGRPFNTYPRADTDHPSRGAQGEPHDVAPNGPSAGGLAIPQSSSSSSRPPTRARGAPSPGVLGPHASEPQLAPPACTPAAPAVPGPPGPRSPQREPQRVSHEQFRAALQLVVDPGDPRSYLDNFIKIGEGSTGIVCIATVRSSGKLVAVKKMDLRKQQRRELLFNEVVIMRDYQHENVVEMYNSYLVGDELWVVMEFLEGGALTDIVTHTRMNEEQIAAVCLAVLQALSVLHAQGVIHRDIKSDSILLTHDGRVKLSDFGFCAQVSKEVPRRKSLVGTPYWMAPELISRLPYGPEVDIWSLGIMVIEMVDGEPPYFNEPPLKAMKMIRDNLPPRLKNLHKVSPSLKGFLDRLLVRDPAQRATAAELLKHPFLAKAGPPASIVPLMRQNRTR

Homo sapiens = species on record: Homo sapiens; assay: Selectivity index ratio of IC50 for inhibition of human PAK4 to IC50 for human PAK1
Procedure, shortened: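 Compound tested from 10 µM in 3-fold serial dilutions in the HotSpot radiometric assay, with 20 min preincubation, 10 µM ATP/33P-ATP and 120 min at 25 °C. Filter-binding gives IC50. Selectivity is expressed as the PAK4 IC50 divided by the PAK1 IC50.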

[3] = target: Voltage-gated inwardly rectifying potassium channel KCNH2 (Homo sapiens, UniProt Q12809); assay: Inhibition of human ERG
Sequence of Voltage-gated inwardly rectifying potassium channel KCNH2 (Q12809 whole entry): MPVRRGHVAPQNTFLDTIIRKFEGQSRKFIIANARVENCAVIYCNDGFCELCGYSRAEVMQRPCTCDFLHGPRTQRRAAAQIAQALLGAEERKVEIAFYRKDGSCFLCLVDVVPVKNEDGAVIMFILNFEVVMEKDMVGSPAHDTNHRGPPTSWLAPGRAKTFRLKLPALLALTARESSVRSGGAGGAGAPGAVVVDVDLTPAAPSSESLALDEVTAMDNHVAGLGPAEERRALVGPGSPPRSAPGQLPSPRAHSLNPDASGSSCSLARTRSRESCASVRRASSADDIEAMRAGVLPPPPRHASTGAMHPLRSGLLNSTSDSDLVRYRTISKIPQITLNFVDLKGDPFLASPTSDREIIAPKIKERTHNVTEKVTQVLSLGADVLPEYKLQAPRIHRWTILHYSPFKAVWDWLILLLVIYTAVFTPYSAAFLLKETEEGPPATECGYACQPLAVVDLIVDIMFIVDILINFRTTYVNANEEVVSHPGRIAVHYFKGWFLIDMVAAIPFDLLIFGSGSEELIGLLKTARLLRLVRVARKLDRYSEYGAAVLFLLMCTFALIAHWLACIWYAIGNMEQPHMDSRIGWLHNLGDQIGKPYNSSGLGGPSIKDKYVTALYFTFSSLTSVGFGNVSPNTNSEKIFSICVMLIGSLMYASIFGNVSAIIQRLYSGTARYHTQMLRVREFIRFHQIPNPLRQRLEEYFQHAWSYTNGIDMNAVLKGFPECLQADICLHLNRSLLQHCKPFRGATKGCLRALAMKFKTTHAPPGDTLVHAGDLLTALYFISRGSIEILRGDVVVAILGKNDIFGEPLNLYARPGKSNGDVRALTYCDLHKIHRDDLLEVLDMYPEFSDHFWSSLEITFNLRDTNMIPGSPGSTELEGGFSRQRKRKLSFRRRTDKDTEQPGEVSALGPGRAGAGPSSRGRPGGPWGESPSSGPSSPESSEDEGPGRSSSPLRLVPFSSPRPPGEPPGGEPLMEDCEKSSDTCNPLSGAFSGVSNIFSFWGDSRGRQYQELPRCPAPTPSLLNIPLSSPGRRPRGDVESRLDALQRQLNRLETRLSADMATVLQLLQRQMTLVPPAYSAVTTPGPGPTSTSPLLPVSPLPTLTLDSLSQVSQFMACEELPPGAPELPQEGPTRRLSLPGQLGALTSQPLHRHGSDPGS

MDA-MB-231 = assay: Antiproliferative activity against human MDA-MB-231 cells assessed as growth inhibition at 1 uM after 72 hrs by Cell Titer-Glo assay relative to control; assay type: functional; conditions: read-out: GI
Procedure, shortened: (§1)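 Cells kept at 37 °C in 5% CO2 and plated at 4000 per well. Treated with compound for 72 h. Viability read by CellTiter-Glo luminescence. Each compound run in duplicate, data as means ± SD.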

HCT-116 = assay: Antiproliferative activity against human HCT-116 cells assessed as growth inhibition at 1 uM after 72 hrs by Cell Titer-Glo assay relative to control; assay type: functional; conditions: read-out: GI; procedure, shortened: as §1
[4] = target: T1, Serine/threonine-protein kinase PAK 1; assay: Inhibition of PAK1 (unknown origin)

IC50 [1]	IC50 [2]	Ratio IC50 (Homo sapiens)	IC50 [4]	SMILES	IC50 [3]	inhibition of growth at 1 µM (MDA-MB-231)	inhibition of growth at 1 µM (HCT-116)
777 nM	–	–	–	Cc1cncc(-c2ccc(-c3ccc4c(C(=O)NCC5CC5)n[nH]c4c3)c(Cl)c2)n1	–	–	–
229 nM	–	–	–	Cc1cccc(-c2ccc(-c3ccc4c(C(=O)NCC5CC5)n[nH]c4c3)c(Cl)c2)n1	–	–	–
45 nM	> 10000 nM	> 200	–	CCNC(=O)c1n[nH]c2cc(-c3ccc(-n4cccc(C)c4=O)cc3Cl)ccc12	90400 nM	10.2%	9.37%
21 nM	–	–	–	Cc1cccn(-c2ccc(-c3ccc4c(C(=O)NCCc5ccncc5)n[nH]c4c3)c(Cl)c2)c1=O	–	8.42%	15.3%
–	–	–	–	CN[C@@H]1C[C@H]2O[C@@](C)([C@@H]1OC)n1c3ccccc3c3c4c(c5c6ccccc6n2c5c31)C(=O)NC4	90400 nM	–	–
330 nM	–	–	–	CNC(=O)c1n[nH]c2cc(-c3ccc(-n4ccccc4=O)cc3Cl)ccc12	–	–	–
159 nM	–	–	–	CNC(=O)c1n[nH]c2cc(-c3ccc(-c4cncc(C)n4)cc3Cl)ccc12	–	15.3%	11.5%
42 nM	–	–	–	Cc1cccn(-c2ccc(-c3ccc4c(C(=O)NCC5CCOCC5)n[nH]c4c3)c(Cl)c2)c1=O	–	9.45%	16.2%
> 10000 nM	–	–	–	Cc1cccn(-c2ccc(-c3ccc4c(C(=O)N5CCOCC5)n[nH]c4c3)c(Cl)c2)c1=O	–	–	–
52 nM	–	–	–	CNC(=O)c1n[nH]c2cc(-c3ccc(-c4cccc(C)n4)cc3Cl)ccc12	–	8.12%	7.16%
92 nM	–	–	–	Cc1cccn(-c2ccc(-c3ccc4c(C(=O)NCc5ccccc5)n[nH]c4c3)c(Cl)c2)c1=O	–	9.66%	13.2%
5000 nM	–	–	5000 nM	CNC(=O)c1n[nH]c2cc(-c3ccccc3Cl)ccc12	–	–	–
–	–	–	–	Cc1nc(Nc2n[nH]c3c2CN(C(=O)N[C@H](CN(C)C)c2ccccc2)C3(C)C)c2sccc2n1 [PF-03758309]	41100 nM	62.6%	83.2%
22 nM	–	–	–	Cc1cccn(-c2ccc(-c3ccc4c(C(=O)NCC5CCN(C)CC5)n[nH]c4c3)c(Cl)c2)c1=O	–	18.4%	20.1%
66 nM	–	–	–	Cc1cccn(-c2ccc(-c3ccc4c(C(=O)NCCO)n[nH]c4c3)c(Cl)c2)c1=O	–	17.4%	19.2%
16 nM	–	–	–	Cc1cccn(-c2ccc(-c3ccc4c(C(=O)Nc5ccncc5)n[nH]c4c3)c(Cl)c2)c1=O	–	6.59%	4.41%
744 nM	–	–	–	Cc1cccn(-c2ccc(-c3ccc4c(C(=O)NC5CCOCC5)n[nH]c4c3)c(Cl)c2)c1=O	–	19.2%	7.91%
> 10000 nM	–	–	–	Cc1cccn(-c2ccc(-c3ccc4c(C(=O)N5CCCC5)n[nH]c4c3)c(Cl)c2)c1=O	–	–	–
590 nM	–	–	–	O=C(NCC1CC1)c1n[nH]c2cc(-c3ccc(-n4ccccc4=O)cc3Cl)ccc12	–	–	–
34 nM	> 10000 nM	–	–	Cc1cccn(-c2ccc(-c3ccc4c(C(=O)NCC5CC5)n[nH]c4c3)c(Cl)c2)c1=O	–	6.87%	10.8%
143 nM	–	–	–	Cc1cccn(-c2ccc(-c3ccc4c(C(=O)NC5CCN(C)CC5)n[nH]c4c3)c(Cl)c2)c1=O	–	–	–
16 nM	> 10000 nM	–	–	CNC(=O)c1n[nH]c2cc(-c3ccc(-n4cccc(C)c4=O)cc3Cl)ccc12	–	13.2%	17.2%
71 nM	–	–	–	COCCNC(=O)c1n[nH]c2cc(-c3ccc(-n4cccc(C)c4=O)cc3Cl)ccc12	–	3.07%	10.3%
